One test has as its system KB. Put plainly: The cytotoxic activity was determined against KB cell line. As to conditions: Homo sapiens, read-out: ED50 (the source's name). The format is functional, Mus musculus. An outline of the steps:
(§1)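 KB or HeLa monolayers were grown in Eagle's MEM with 10% fetal calf serum and subcultured every 6–7 days. Drugs were suspended in sterile 0.5% carboxymethylcellulose. 6-Mercaptopurine at 1 μM was the positive control in every run. Cytotoxic concentration is expressed in μg/mL.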

The next test deals with HeLa. Put plainly: The cytotoxic activity was determined against HeLa cell line. Conditions: Homo sapiens, read-out: ED50 (the source's name). The format is functional, Mus musculus. An outline of the steps:
as §1

Test [1] relates to Mus musculus. In words: Long term survivors/no of treated mice was determined for Ehrlich Ascites tumor after intraperitoneal administration at a dose of 200 mg/kg in mice; 18/18.
Test [2] deals with Mus musculus. In words: Antitumor activity against Ehrlich Ascites tumor after intraperitoneal administration at a dose of 90 mg/kg in mice; 3/5. The format is functional.
Test [3] relates to Mus musculus. In words: Percentage of treated /control was determined for Ehrlich Ascites tumor after intraperitoneal administration at a dose of 150 mg/kg in mice. The class given is functional. The procedure, abridged:
(§2)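 Female Albino Swiss mice, five to six weight-matched per group, implanted ip with 1×10^6 viable Ehrlich ascites cells (Trypan blue count). Single ip dose 24 h after implantation (day 1), suspended in 0.9% NaCl with 0.10% Tween 80 and serially diluted in saline. T/C% read at day 12. Survival followed 60 days. Mean of three tests (two at 90 and 100 mg/kg).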

Test [4] has as its system Mus musculus. In words: Antitumor activity against Ehrlich Ascites tumor after intraperitoneal administration at a dose of 400 mg/kg in mice; 0/6. The format is functional.
Test [5] concerns Mus musculus. In words: Long term survivors/no of treated mice was determined for Ehrlich Ascites tumor after intraperitoneal administration at a dose of 90 mg/kg in mice; 5/10. The class given is functional.
The subject of test [6] is Mus musculus. In words: Long term survivors/no of treated mice was determined for Ehrlich Ascites tumor after intraperitoneal administration at a dose of 100 mg/kg in mice; 12/12. The format is functional.
Test [7] has as its system Mus musculus. In words: Long term survivors/no of treated mice was determined for Ehrlich Ascites tumor after intraperitoneal administration at a dose of 250 mg/kg in mice; 15/18.
In test [8] the test system is Mus musculus. Put plainly: Antitumor activity against Ehrlich Ascites tumor after intraperitoneal administration at a dose of 200 mg/kg in mice; 6/6. The class given is functional.
The test system of test [9] is Mus musculus. Put plainly: Antitumor activity against P-388 ascitic leukemia in mice, at a dose of 400 mg/kg; 0/6. The class given is functional.
For test [10], the system named is Mus musculus. In words: Percentage of treated /control was determined against P-388 ascitic leukemia in […] mice, at a dose of 200 mg/kg. The class given is functional. The procedure, abridged:
(§3)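 Female BDF1 mice bearing P-388 ascitic leukemia, run per standard NCI protocol. Single ip dose on day 1, suspended in 0.9% NaCl with 0.10% Tween 80 and serially diluted in saline. T/C% = median survival time of treated mice / median survival of controls × 100. 5-Fluorouracil at 200 mg/kg as positive control. Groups of 6; mean of three tests.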

The subject of test [11] is Mus musculus. In words: No of survivors was determined for Ehrlich Ascites tumor after intraperitoneal administration at a dose of 100 mg/kg in mice; 6/6. The class given is functional.
Test [12] relates to Mus musculus. In words: Percentage of treated /control was determined for Ehrlich Ascites tumor after intraperitoneal administration at a dose of 200 mg/kg in mice. The class given is functional. The procedure, abridged:
as §2

In test [13] the test system is Mus musculus. In words: No of survivors was determined for P-388 ascitic leukemia in mice, at a dose of 100 mg/kg; 6/6. The format is functional.
Test [14] has as its system Mus musculus. In words: Percentage of treated /control was determined against P-388 ascitic leukemia in mice, at a dose of 100 mg/kg. The format is functional. The procedure, abridged:
as §3

The test system of test [15] is Mus musculus. In words: Number of toxic death/ no of treated was determined for P-388 ascitic leukemia in mice, at a dose of 400 mg/kg; 6/6. The class given is functional.
Test [16] has as its system Mus musculus. Put plainly: Number of toxic death/ no of treated mice was determined for Ehrlich Ascites tumor after intraperitoneal administration at a dose of 400 mg/kg in mice; 6/6. The format is functional.
Test [17] relates to Mus musculus. In words: Long term survivors/no of treated mice was determined for Ehrlich Ascites tumor after intraperitoneal administration at a dose of 150 mg/kg in mice; 15/18.
The test system of test [18] is Mus musculus. Put plainly: Antitumor activity against P-388 ascitic leukemia in mice, at a dose of 200 mg/kg; 6/6. The class given is functional.
In test [19] the test system is Mus musculus. In words: Percentage of treated /control was determined for Ehrlich Ascites tumor after intraperitoneal administration at a dose of 100 mg/kg in mice. The class given is functional. The procedure, abridged:
as §2

Test [20] has as its system Mus musculus. Put plainly: Percentage of treated /control was determined for Ehrlich Ascites tumor after intraperitoneal administration at a dose of 90 mg/kg in mice. The class given is functional. An outline of the steps: as §2
For test [21], the system named is Mus musculus. Put plainly: Antitumor activity against Ehrlich Ascites tumor after intraperitoneal administration at a dose of 250 mg/kg in mice; 6/6. The format is functional.
Test [22] deals with Mus musculus. Put plainly: Percentage of treated /control was determined for Ehrlich Ascites tumor after intraperitoneal administration at a dose of 250 mg/kg in mice. The format is functional. The procedure, abridged:
as §2

Test [23] has as its system Mus musculus. Put plainly: Antitumor activity against Ehrlich Ascites tumor after intraperitoneal administration at a dose of 150 mg/kg in mice; 6/6. The format is functional.
Test [24] concerns P388. Put plainly: Percentage of treated /control was determined against P-388 leukemia in […] mice, at a dose of 320 mg/kg. The class given is functional, Mus musculus.
The subject of test [25] is P388. Put plainly: Percentage of treated /control was determined against P-388 leukemia in […] mice, at a dose of 100 mg/kg. The format is functional, Mus musculus. The procedure, abridged: as §3

Take `O=[N+]([O-])c1ccc2c(ccc3oc4ccccc4[n+]32)c1.[O-][Cl+3]([O-])([O-])[O-]`: the EC50 is 12 µg/mL in the test with KB and 15 µg/mL in the test with HeLa.
For `O=[N+]([O-])c1ccc2c(ccc3sc4ccccc4[n+]32)c1.[O-][Cl+3]([O-])([O-])[O-]`, the LTS in the test with Mus musculus [1] was determined as 18; in the test on Mus musculus [5], 5; in the test with Mus musculus [6] it was 12; in the test on Mus musculus [7], 15; with Mus musculus [17], 15. The Survival with Mus musculus [2] stood at 3; with Mus musculus [4] it was 0; in the test with Mus musculus [8], 6; in the test on Mus musculus [9], 0; in the test on Mus musculus [11] it was 6; in the test on Mus musculus [13], 6. Moreover, the Survival in the test with Mus musculus [18], in the test on Mus musculus [21] and in the test with Mus musculus [23] was 6 each time. The T/C with Mus musculus [3] is -0.4%; in the test with Mus musculus [10], 218%; with Mus musculus [12], -6.2%; in the test with Mus musculus [14], 153%; in the test on Mus musculus [19] it was 35.8%; in the test with Mus musculus [20] it was 57.3%. The T/C in the test on Mus musculus [22] was -2.5%. Also, the EC50 in the test with KB worked out at 0.6 µg/mL; with HeLa, 0.9 µg/mL. The Toxicity with Mus musculus [15] and with Mus musculus [16] was 6 in each case.
Turning to `COc1cc2c(ccc3c4cc(OC)c(OC)cc4c[n+](C)c23)cc1O.[Cl-]` [FAGARONINE], in the test with P388 [24], the T/C came out at 290%. Moreover, the EC50 in the test with KB was 0.7 µg/mL.
As to `COc1cc2c[n+](C)c3c4cc5c(cc4ccc3c2cc1OC)OCO5.[Cl-]` [NITIDINE CHLORIDE], in the test on P388 [25], the T/C is 129%.

(Values after ChEMBL document CHEMBL1122150, “Synthesis and biological activity of benzothiazolo- and benzoxazolo[3,2-a]quinolinium salts” (1982).)
